For data set [1], the system named is Rattus norvegicus. The experiment in a line: Antihypertensive activity in double transgenic rat hypertensive model assessed as reduction in blood pressure at 3 mg/kg, po. In kind it is functional.
Data set [2] relates to Rattus norvegicus. Put plainly: Antihypertensive activity in double transgenic rat hypertensive model assessed as time required to reduce blood pressure at 3 mg/kg, po. It is filed as functional.
The target of data set [3] is T1, CYP3A4 (Homo sapiens, UniProt P08684). Put plainly: Ratio of IC50 for human CYP3A4 without preincubation to IC50 for human CYP3A4 preincubated for 30 mins. As to conditions: read-out: Ratio IC50. The procedure, abridged:
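Human liver microsomes (0.25 mg/mL) were preincubated 0 or 30 min at 37 °C with compound (0.03–200 µM) and 1 mM NADPH in 125 mM phosphate buffer. Testosterone (500 µM) was then added for 15 min at 37 °C. Reactions were quenched with acetonitrile and 6β-hydroxytestosterone was measured by HPLC-MS/MS. IC50s were determined under each condition, and the shift is the ratio of the 0-min to the 30-min IC50.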

A short description of data set [4]: Half life in Beagle dog at 3 mg/kg, po. It is filed as ADME, organism-based, Canis lupus familiaris. Also noted: dose 3 mg/kg, route oral. The conditions noted are these: in vivo.
Data set [5] is described as follows: Intrinsic clearance in human liver microsome. In kind it is ADME. As to conditions: liver microsomes. The procedure, abridged: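 Compound (1 µM) was incubated at 37 °C with human liver microsomes (1 mg/mL) and an NADPH regenerating system in 125 mM phosphate buffer. Samples were quenched with acetonitrile at 2, 5, 10, 20, 45 and 75 min and parent loss was followed by HPLC-MS/MS. CLint was calculated from the initial elimination rate constant.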

Data set [6] concerns Rattus norvegicus. The experiment in a line: Antihypertensive activity in double transgenic rat hypertensive model assessed as reduction in blood pressure at 1 mg/kg, po. It is filed as functional.
Data set [7] deals with Rattus norvegicus. Put plainly: Antihypertensive activity in double transgenic rat hypertensive model assessed as time required to reduce blood pressure at 1 mg/kg, po. It is filed as functional.
Data set [8] has as its target T2, Cytochrome P450 3A4 (Homo sapiens, UniProt P08684). The experiment in a line: Inhibition of CYP3A4 in human liver microsome preincubated for 30 mins. It is filed as ADME, microsomes. Put shortly:
(§1)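 Human liver microsomes (0.25 mg/mL) pre-incubated 0 or 30 min at 37 °C with test compound (0.03–200 µM range as printed) and 1 mM NADPH in 125 mM phosphate buffer. Testosterone (500uM) then added as CYP3A substrate, 15 min further at 37 °C. Quenched with acetonitrile, centrifuged, and 6b-hydroxytestosterone formation read by HPLC-MS/MS. IC50 averaged over at least two replicates.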

Data set [9] has as its target T1, CYP3A4. The experiment in a line: Inhibition of CYP3A4 in human liver microsome at 3 uM. It is filed as ADME. The conditions noted are these: liver microsomes. Background: Liver microsomes are a subcellular fraction often used to study metabolism.
The target in data set [10] is T3, Renin (Homo sapiens, UniProt P00797).
T3 sequence (P00797 whole entry): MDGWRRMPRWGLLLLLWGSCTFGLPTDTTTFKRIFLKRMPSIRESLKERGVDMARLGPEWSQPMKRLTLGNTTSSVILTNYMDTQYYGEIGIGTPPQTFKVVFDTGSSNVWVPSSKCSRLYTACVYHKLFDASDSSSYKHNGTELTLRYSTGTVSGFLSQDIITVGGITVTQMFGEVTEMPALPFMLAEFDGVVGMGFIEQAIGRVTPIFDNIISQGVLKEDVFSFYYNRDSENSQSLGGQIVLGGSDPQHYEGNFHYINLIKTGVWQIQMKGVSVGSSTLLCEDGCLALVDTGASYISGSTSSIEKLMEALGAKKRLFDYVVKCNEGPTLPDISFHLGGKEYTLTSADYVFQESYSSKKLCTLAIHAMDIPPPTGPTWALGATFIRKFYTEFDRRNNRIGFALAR
The experiment in a line: Inhibition of human recombinant renin in presence of pH 7.4 buffer. The procedure, abridged: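 Recombinant human renin (3 pg/µL) in PBS pH 7.4 with 1 mM EDTA and 0.1% BSA, premixed with human tetradecapeptide (1–14) substrate and hydroxyquinoline sulfate. Compounds were diluted in DMSO and added, then incubated 3 h at 37 °C. AngI accumulation was measured by immunoassay. % inhibition was computed for each concentration and IC50 obtained by curve fitting. Values are the mean of at least two replicates.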

The target in data set [11] is T3, Renin. Put plainly: Inhibition of human recombinant renin in presence of plasma by immunoassay. In kind it is cell-free. Put shortly: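 Pooled frozen human citrate plasma was spiked with recombinant human renin (150 pg/mL final). Compounds at various concentrations in DMSO were added to a 7:1 mix of plasma and anti-AngI trapping antibody (final antiserum 1:50,000) in Tris/EDTA pH 7.2, then incubated 2 h at 37 °C. AngI was read by immunoassay and IC50 fitted. Values are the mean of at least two replicates.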

The nature of data set [12]: Oral bioavailability in Sprague-Dawley rat at 30 mg/kg. It is filed as ADME, organism-based. As to conditions: in vivo.
Data set [13] can be described thus: Clearance in Sprague-Dawley rat at 30 mg/kg, po. In kind it is ADME, organism-based. Also noted: dose 30 mg/kg, route oral. The conditions noted are these: in vivo.
Data set [14] concerns Rattus norvegicus. Put plainly: Volume of distribution at steady state in Sprague-Dawley rat at 30 mg/kg, po. In kind it is ADME, organism-based. More on the design: dose 30 mg/kg, route oral. The conditions noted are these: in vivo.
Data set [15] can be described thus: Half life in Sprague-Dawley rat at 30 mg/kg, po. Also noted: dose 30 mg/kg, route oral. It is filed as ADME, organism-based. As to conditions: in vivo.
Data set [16] addresses T1, CYP3A4. The experiment in a line: (§2) Inhibition of CYP3A4 in human liver microsome. It is filed as ADME, microsomes. The conditions noted are these: human, liver microsomes. Put shortly:
as §1

Data set [17] concerns the target T2, Cytochrome P450 3A4. Described as §2. It is filed as ADME, microsomes. The procedure, abridged: as §1
Data set [18] in a line: Metabolic stability in human liver microsome assessed as compound remaining at 50 uM after 1 hr. It is filed as ADME. As to conditions: liver microsomes, read-out: Stability.
Data set [19] is described as follows: Metabolic stability in human liver microsome assessed as compound remaining at 20 uM after 1 hr. It is filed as ADME. The conditions noted are these: liver microsomes, read-out: Stability.
Data set [20] can be described thus: Oral bioavailability in Beagle dog at 3 mg/kg. It is filed as ADME, organism-based, Canis lupus familiaris. As to conditions: in vivo.
Data set [21] can be described thus: Clearance in Beagle dog at 3 mg/kg, po. As to conditions: in vivo. It is filed as ADME, organism-based, Canis lupus familiaris. More on the design: dose 3 mg/kg, route oral.
The next data set relates to Canis familiaris. The experiment in a line: Volume of distribution at steady state in Beagle dog at 3 mg/kg, po. More on the design: dose 3 mg/kg, route oral. As to conditions: in vivo. It is filed as ADME, organism-based, Canis lupus familiaris.

Structures are written as SMILES. pIC50, pKi: −log10 of the molar value.

T2 sequence (P08684 whole entry): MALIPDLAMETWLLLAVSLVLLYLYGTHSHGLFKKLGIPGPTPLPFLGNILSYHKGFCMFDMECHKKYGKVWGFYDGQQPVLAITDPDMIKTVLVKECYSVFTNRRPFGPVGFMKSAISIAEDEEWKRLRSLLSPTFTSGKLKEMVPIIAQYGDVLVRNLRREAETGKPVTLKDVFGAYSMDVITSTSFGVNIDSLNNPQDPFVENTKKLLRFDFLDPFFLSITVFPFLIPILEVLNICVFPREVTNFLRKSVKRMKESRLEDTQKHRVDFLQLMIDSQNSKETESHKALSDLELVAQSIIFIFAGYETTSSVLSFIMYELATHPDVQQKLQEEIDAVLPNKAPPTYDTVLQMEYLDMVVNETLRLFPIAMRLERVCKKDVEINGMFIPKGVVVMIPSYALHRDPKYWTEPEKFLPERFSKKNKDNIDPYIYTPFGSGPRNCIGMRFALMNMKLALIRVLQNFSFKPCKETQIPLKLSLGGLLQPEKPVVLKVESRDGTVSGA
T1 sequence (P08684 whole entry): as above

Take `Cc1cc(Cl)c(OCCOc2ccc(C[C@H](CN)C(=O)N(Cc3cc(CCCC#N)ccc3Cl)C3CC3)cc2)c(Cl)c1`: the Activity in the data set with Rattus norvegicus [1] is 27 mmHg. Further, in the data set with Rattus norvegicus [2], the Time stood at 48 h. For the same compound, the IC50 shift at CYP3A4 [3] turned out to be 120.

As to `COCCCc1cc(CN(C(=O)[C@@H](CN)Cc2ccc(OCCOc3c(Cl)cc(C)cc3Cl)cc2)C2CC2)c2ccccc2n1`, at CYP3A4 [3], the IC50 shift was determined as 120.

For `COCCCc1cc(CN(C(=O)[C@@H](CN)Cc2ccc(OCCOc3c(Cl)cc(C)cc3Cl)cc2)C2CC2)cc(OCCOC)c1`, the IC50 shift on CYP3A4 [3] stood at 1.5.

`COCCc1ccc(Cl)c(CN(C(=O)CCc2ccc(OCCOc3c(Cl)cc(C)cc3Cl)cc2)C2CC2)c1`: the IC50 shift at CYP3A4 [3] is 40.

With `COCCc1ccc(Cl)c(C[C@H](C[C@@H](CN)Cc2ccc(OCCOc3c(Cl)cc(C)cc3Cl)cc2)C2CC2)c1`, the IC50 shift at CYP3A4 [3] stood at 3.5.

As for `Cc1cc(Cl)c(OCCOc2ccc(C[C@H](CN)C(=O)N(Cc3cc(CCS(C)(=O)=O)ccc3Cl)C3CC3)cc2)c(Cl)c1`, the IC50 shift on CYP3A4 [3] came to 50.

`COCCc1ccc(Cl)c(CN(C)C(=O)[C@@H](CN)Cc2ccc(OCCOc3c(Cl)cc(C)cc3Cl)cc2)c1`: the IC50 shift on CYP3A4 [3] stood at 40.

Take `COCCc1ccc(Cl)c(CN(C(=O)[C@@H](CN)Cc2ccc(OCCOc3c(Cl)cc(C)cc3Cl)cc2)C2CCC2)c1`: at CYP3A4 [3], the IC50 shift was 180.

Regarding `COCCCc1cc(CN(C(=O)[C@@H](CN)Cc2ccc(OCCOc3c(Cl)cc(C)cc3Cl)cc2)C2CC2)cc(OCCN2CCOCC2)c1`, on CYP3A4 [3], the IC50 shift was under 1.

`COCCCc1cc(CN(C(=O)[C@@H](CN)Cc2ccc(OCCOc3c(Cl)cc(C)cc3Cl)cc2)C2CC2)c(Cl)cn1`: the IC50 shift on CYP3A4 [3] turned out to be 90.

Take `COCCCc1ccc(Cl)c(CN(C(=O)[C@@H](CN)Cc2ccc(OCCOc3c(Cl)cc(C)cc3Cl)cc2)C2CC2)c1`: the half-life in [4] is 17 h; in data set [15] it was 6 h. In data set [5], the CLint scaled was found to be 15 mL/min/kg. For the same compound, the Activity in the data set with Rattus norvegicus [6] is reported as 13 mmHg. Also, the Time with Rattus norvegicus [7] is 24 h. The IC50 shift at CYP3A4 [3] stood at 110. Besides, the pIC50 against Cytochrome P450 3A4 [8] is 6.92; at Renin [10], 10.05; on Renin [11], 8.62; against Cytochrome P450 3A4 [17], 4.85. Moreover, the inhibition at 3 µM at CYP3A4 [9] was 7%. For the same compound, the bioavailability was determined as 41% in data set [12] and 32% in data set [20]. Besides, the CL/F was 35 mL/min/kg in data set [13] and 16 mL/min/kg in [21]. For the same compound, the values for the Vdss with Rattus norvegicus [14] and with Canis familiaris were 12 L/kg and 8.4 L/kg, respectively. Moreover, the kinact on CYP3A4 [16] is 0.00157 s⁻¹. Further, the pKi at Cytochrome P450 3A4 [17] was 5.49. In data set [18], the remaining at 1 h, 50 µM worked out at 98%. Besides, the remaining at 1 h, 20 µM in data set [19] was 94%.

With `COCCc1ccc(Cl)c(C[C@@H](C[C@@H](CN)Cc2ccc(OCCOc3c(Cl)cc(C)cc3Cl)cc2)C2CC2)c1`, on CYP3A4 [3], the IC50 shift came out at 1.7.

Take `COCCc1ccc(Cl)c(CN(C(=O)[C@H](Cc2ccc(OCCOc3c(Cl)cc(C)cc3Cl)cc2)[C@H](C)N)C2CC2)c1`: the IC50 shift at CYP3A4 [3] was 60.

With `Cc1cc(Cl)c(OCCOc2ccc(C[C@H](CN)C(=O)N(Cc3cc(CCCC#N)cc4cccnc34)C3CC3)cc2)c(Cl)c1`, at CYP3A4 [3], the IC50 shift was 140.

For the compound `COCCc1ccc(Cl)c(CN(C(=O)[C@@H](CN)Cc2ccccc2)C2CC2)c1`, the IC50 shift on CYP3A4 [3] was found to be 120.

As for `COCCc1ccc(Cl)c(CN(CC2CC2)C(=O)[C@@H](CN)Cc2ccc(OCCOc3c(Cl)cc(C)cc3Cl)cc2)c1`, the IC50 shift at CYP3A4 [3] came out at 100.

As for `COCCc1ccc(Cl)c(CN(C(=O)[C@@H](CN)Cc2ccc(CCOc3c(Cl)cc(C)cc3Cl)cc2)C2CC2)c1`, the IC50 shift at CYP3A4 [3] came out at 60.

On to `COCCc1ccc(Cl)c(CN(CC2CCC2)C(=O)[C@@H](CN)Cc2ccc(OCCOc3c(Cl)cc(C)cc3Cl)cc2)c1`, for which the IC50 shift at CYP3A4 [3] stood at 130.

`CC(=O)N(C)Cc1ccc(Cl)c(CN(C(=O)[C@@H](CN)Cc2ccc(OCCOc3c(Cl)cc(C)cc3Cl)cc2)C2CC2)c1`: the IC50 shift on CYP3A4 [3] is 35.

For the compound `COCCc1ccc(Cl)c(CN(C(=O)[C@@H](CN)Cc2ccc(OCCOc3c(Cl)cc(C)cc3Cl)cc2)C2CC2)c1`, the IC50 shift at CYP3A4 [3] came to 110.

Regarding `COCCCc1cc(CN(C(=O)[C@@H](CN)Cc2ccc(OCCOc3c(Cl)cc(C)cc3Cl)cc2)C2CC2)c(Cl)c[n+]1[O-]`, on CYP3A4 [3], the IC50 shift was determined as 70.

For `COCCc1ccc(Cl)c(CN(C(=O)[C@H](Cc2ccc(OCCOc3c(Cl)cc(C)cc3Cl)cc2)C(N)=O)C2CC2)c1`, the IC50 shift at CYP3A4 [3] is 55.

For the compound `COCCc1ccc(Cl)c(CN(C[C@@H](CN)Cc2ccc(OCCOc3c(Cl)cc(C)cc3Cl)cc2)C2CC2)c1`, the IC50 shift on CYP3A4 [3] was found to be 5.8.

By half-life is commonly meant how long it takes for the measured level to halve. Broadly, the CLint scaled is a measure of how fast metabolising enzymes remove a compound, apart from limits set by blood flow. Read a high CLint scaled as rapid turnover. As usually defined, the pIC50 is the negative decadic logarithm of the IC50, by convention in mol/L. In general, inhibition refers to how much of the control response was suppressed. As usually defined, the bioavailability is the share of a dose that reaches the circulation, judged against a reference dose that is usually intravenous. A low value points to little systemic uptake. In general, CL/F refers to the apparent clearance, not corrected for the fraction that reaches the circulation. For orientation: kinact means the maximal first-order rate at which the target is inactivated. The term pKi denotes the negative decadic logarithm of the Ki, by convention in mol/L.

For the origin of these results see ChEMBL document CHEMBL1221273, “Addressing time-dependent CYP 3A4 inhibition observed in a novel series of substituted amino propanamide renin inhibitors, a case study” (Bioorg Med Chem Lett, 2010).
